In the library only some 0.84% were active in any assay of this set; here they are far more common.
DDE Tn7 FP inh: inhibitors of Tn7 peptide binding to human fibrin DD(E); inhibition, % at 8.3 µM; 370,000 compounds, 0.13% hits; FP displacement of FITC-Tn7 peptide from fibrin DD(E); 0% = median of compound wells per plate; AID 720508;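 active means inhibition above the mean of compounds falling within the control limits plus 3 SD of them, cut at about 14% in these data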
Target sequence (P02675 whole entry, looked up): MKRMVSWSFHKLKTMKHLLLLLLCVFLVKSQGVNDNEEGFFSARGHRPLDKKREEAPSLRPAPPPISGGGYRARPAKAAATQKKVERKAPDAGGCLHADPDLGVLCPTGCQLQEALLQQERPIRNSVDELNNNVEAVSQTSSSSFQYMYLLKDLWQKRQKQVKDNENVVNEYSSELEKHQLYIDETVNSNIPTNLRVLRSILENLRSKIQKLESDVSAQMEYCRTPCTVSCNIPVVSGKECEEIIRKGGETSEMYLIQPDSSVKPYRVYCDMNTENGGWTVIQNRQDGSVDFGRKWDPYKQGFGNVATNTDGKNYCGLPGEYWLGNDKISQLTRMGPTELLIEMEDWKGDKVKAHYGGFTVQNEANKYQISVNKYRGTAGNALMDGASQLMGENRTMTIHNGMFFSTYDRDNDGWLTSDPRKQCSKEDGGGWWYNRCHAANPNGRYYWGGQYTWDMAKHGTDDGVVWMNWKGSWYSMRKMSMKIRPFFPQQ
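System: human fibrin DD(E); quantity: Fibrin-DD(E) at 2 µM final; also added: fluorescent Tn7 probe at 0.1 µM; compound dosing: single nominal test concentration of 8.3 µM per compound; schedule: 10 min preincubation, 3 h with tracer, room temperature; detection: fluorescence polarization of the labelled Tn7 tracer; repeats: one replicate per compound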
DDE Tn6 FP inh: disrupts Tn6 cyclic peptide binding to fibrin D-Dimer-E complex. P02675. Fibrin DD(E) TRITC-Tn6 fluorescence polarization displacement. 370,000 compounds, 0.21% hits. inhibition, % at 8.3 µM;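 active means inhibition above a per-campaign cutoff: mean of compounds within control limits plus 3 SD, cut at about 15% in these data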
SKN-1 block: blocks SKN-1 activity in C. elegans; AID 624304; C. elegans VP596 Pgst-4::GFP/RFP ratio, acrylamide-induced, 24 h; 360,000 compounds, 0.49% hits; inhibition, % at 21.8 µM;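 active means interference check ratio from 0.5 to 1.5 plus GFP to RFP signal ratio inhibition reaching or exceeding a fixed threshold, cut at about 30% in these data, passing the limit was not always enough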
MT1-MMP act inh: inhibitors of human MT1-MMP activation; P50281; HT1080 RFP-PRO-GFP cells, GFP/RFP ratio fluorescence, overnight; percent of plate control window, DMSO zero; GFP/RFP ratio change, % at 20 µM; 360,000 compounds, 0.061% hits;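 active means GFP/RFP ratio change of at least 30% with cell ATP level not reduced by more than half and red fluorescence within 50% of control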
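Test system: HT1080 cells expressing an RFP-PRO-GFP fluorescent reporter construct / Compound dosing: single-point 20 µM compound, 1% DMSO / Schedule: cells overnight before dosing, compound overnight, 37 °C, 5% CO2 / Evaluation: GFP/RFP fluorescence ratio / Control set: DMSO and RFP-L50D-GFP cell wells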
Of the large screens only hits and unclear results are named; the others gave an inactive call.

COc1ccc(CN(C(=O)c2oc3ccccc3c2C)C2CCS(=O)(=O)C2)cc1 (stereo not given)	SKN-1 block 36.0
CCCCOc1ccc(C(=O)NCC(=O)OCCCOC(=O)CNC(=O)c2ccc(OCCCC)cc2)cc1	none
Cc1ccccc1-c1nc(CS(=O)CC(=O)NCc2ccc3c(c2)OCO3)c(C)o1 (stereo not given)	SKN-1 block 35.6
c1ccc(-c2cccc(CNc3nc(-c4ccccn4)nnc3-c3ccccc3)c2)cc1	none (no result: SKN-1 block, MT1-MMP act inh)
Clc1ccc(-c2csc(NCC3CCCO3)n2)cc1 (stereo not given)	none (no result: SKN-1 block, MT1-MMP act inh)
CC(=O)c1cccc(NS(=O)(=O)c2ccc3c(c2)oc(=O)n3C)c1	SKN-1 block 36.8
FC(F)(F)c1ccccc1Cc1c(-c2ccco2)nc2c3ccccc3ccn12	none (no result: SKN-1 block, MT1-MMP act inh)
COc1ccc(Cc2nnc(NC(=O)CS(=O)(=O)c3ccccc3)s2)cc1OC	none
CSCC[C@H](N)C(=O)N1CCC(C(=O)N[C@@H](Cc2c[nH]c3ccccc23)C(=O)O)CC1	SKN-1 block 35.8
Cc1cnc(C(=O)Nc2ccccc2-c2ccc(C)o2)cn1	SKN-1 block 36
Cc1ccc(CSc2nc3ccccc3c(=O)n2Cc2ccco2)cc1	SKN-1 block 38.3
CCN(CC)C(=S)Sc1c(-c2ccccc2)c2cc(Cl)ccc2[nH]c1=O	SKN-1 block 35.1
COc1ccc(N2CCCN(CC(=O)Nc3ccccc3C)CC2)cc1	none (no result: SKN-1 block, MT1-MMP act inh)
COC[C@H]1CCCN1c1ccc2c(c1)OCCCN(C1CC1)S2(=O)=O	none (no result: SKN-1 block, MT1-MMP act inh)
CCOC(=O)c1c(C)cc(C)n2c1nc1ccccc12	SKN-1 block 39.6
CCCCCCCCCC(=O)N[C@@H]1c2cc(OC)c(OC)cc2C[C@H]1OCc1ccccc1	none
Clc1ccc(-c2nc(-c3ccncc3)no2)c(Cl)c1	SKN-1 block 36
Fc1ccc(CSc2nnc(-c3cccs3)o2)cc1	SKN-1 block 58
COC(=O)[C@]12C[C@H](CC(=O)NCCCN3CCCC3=O)C(=O)N(Cc3ccco3)C1=C[C@H](COCc1ccccc1)O[C@@H]2C	none (no result: SKN-1 block, MT1-MMP act inh)
COc1ccc(-c2cc(NC(C)=O)c3ncc(-c4cccc(C(C)=O)c4)n3c2)cc1OC	none
COc1ccc(N2CCN(Cc3nc(N)nc(Nc4ccc(C)c(Cl)c4)n3)CC2)cc1	SKN-1 block 36.0
O=[N+]([O-])c1ccc(COc2ccc(CN3CCCCC3)cc2)cc1	SKN-1 block 40
COc1ccc(-c2ccc(/C=C3/C(=N)N4C(C)=CSC4=NC3=O)o2)c([N+](=O)[O-])c1	SKN-1 block 43.1
Clc1ccccc1-c1nc(-c2ccncc2)no1	SKN-1 block 46
C(=C\c1nnc(-c2cccs2)o1)/c1ccccc1	SKN-1 block 77
COc1ccc(CN2CCCCCC2)cc1	none
O=c1cc(NCc2ccccc2)c2ccccc2o1	none
COC(=O)c1ccccc1NC(=O)c1ccc2c(c1)OCCCO2	none
CCOC(=O)c1cn(CC)c2cc(N3CCOCC3)c(F)cc2c1=O	SKN-1 block 40
CCCCNc1cc(=O)oc2ccccc12	SKN-1 block 29.6
CC1CCN(CC(=O)Nc2cccc(C(=O)Nc3cccc(C(F)(F)F)c3)c2)CC1	SKN-1 block 44
O=C(Oc1ccccc1C(=S)N1CCOCC1)c1ccc([N+](=O)[O-])cc1[N+](=O)[O-]	none
CCCC[C@@H]1C(=O)N2N=C(c3ccccc3)c3ccccc3[C@H]2N2N=C(c3ccccc3)c3ccccc3[C@@H]12	none (no result: SKN-1 block, MT1-MMP act inh)
O=C(Nc1c2c(nn1-c1ccccc1)CS(=O)(=O)C2)c1cc2ccccc2o1	none
COc1ccccc1C(=O)COC(=O)CNS(=O)(=O)c1ccc(C)cc1	none
CC(C)(C)C(=O)Nc1cc2nn(-c3ccccc3)nc2cc1Cl	SKN-1 block 42.1
O=C(CN1C(=O)c2ccccc2S1(=O)=O)NCCSc1ccccc1	none
COc1cc(-c2cc(=O)c3ccc(O)cc3o2)cc(OC)c1OC	none
CCOC(=O)C1=C(CSc2nc(CC)c(C)cc2C#N)OC(N)=C(C#N)C1c1ccccc1 (stereo not given)	none
Cc1ccc(NC(=O)COC(=O)C2(C)CC2(Cl)Cl)cc1S(=O)(=O)N1CCOCC1 (stereo not given)	SKN-1 block 41
COc1ccc(CC(=O)Nc2nnc(SCc3ccccc3)s2)cc1S(=O)(=O)N1CCOCC1	SKN-1 block 60.9
Oc1cccc(Nc2c3ccccc3nc3ccccc23)c1	SKN-1 block 36
Cc1ccc(NC(=O)C(=O)c2ccc(C)cc2)cc1	SKN-1 block 37
CCN1Cc2nnn(Cc3ccccc3)c2-c2cc(N3CCCC3)ccc2S1(=O)=O	none (no result: SKN-1 block, MT1-MMP act inh)
O=C(COC(=O)c1ccc(S(=O)(=O)N2CCOCC2)cc1)NCc1ccco1	none
COC(=O)C1=C(C)NC(=S)NC1c1ccc(OC(=O)c2ccco2)cc1 (stereo not given)	none
COc1cc(NC(=O)CSc2nc(C)cc(=O)[nH]2)cc(OC)c1	none (no result: SKN-1 block, MT1-MMP act inh)
CN1/C(=C\C(=O)c2cccnc2)C(C)(C)c2ccccc21	none
COc1ccccc1NS(=O)(=O)c1cc(N)ccc1N1CCOCC1	none
COc1cc2[nH]c3c(=O)n4c(nc3c2cc1OC)SCCC4	none
CC(O)CSc1nc2c(c(=O)[nH]c(=O)n2C)n1Cc1ccccc1Cl (stereo not given)	none
O=C(CSc1nc2ncc(Cl)cc2[nH]1)N1CCC(Cc2ccccc2)CC1	none
Cc1ccccc1S(=O)Cc1ccc(C(=O)N2CCN(C(=O)c3ccco3)CC2)o1 (stereo not given)	SKN-1 block 35
Clc1ccccc1-c1nc(-c2ccc(Br)o2)no1	SKN-1 block 66.7
N#C/C(=C\c1ccc([N+](=O)[O-])o1)C(=O)Nc1ccc(F)cc1	SKN-1 block 35.4
Fc1cccc(F)c1/C=C/c1ccc2ccccc2n1	SKN-1 block 50.7
O=[N+]([O-])c1ccc(OCc2cnc(Cl)s2)cc1	SKN-1 block 54
O=C(NCCn1ccc2ccccc21)C1CCCCC1	none
Cc1cc(NC(=O)CCc2ccc(C)o2)no1	SKN-1 block 31
CCOC(=O)Nc1ccc2c(c1)C(=NNC(=S)NC)c1ccccc1-2	DDE Tn7 FP inh 14.9
O=C(C=Cc1cccs1)c1ccc(Cl)s1	SKN-1 block 41.4
Cc1cc(NC(=O)CSc2nnc(-c3ccncc3)n2-c2ccc(F)cc2)no1	SKN-1 block 42
O=C1/C(=C\c2cccc(O)c2O)SC(=S)N1Cc1ccccc1	none
COc1ccc(Br)cc1CN(C)CC(O)COc1ccc(Br)cc1 (stereo not given)	SKN-1 block 35
Clc1ccc(OCCCc2nc(-c3ccncc3)no2)c(Cl)c1	SKN-1 block 43
COc1ccccc1NC(=O)CN1C(=O)C(C)Oc2ccccc21 (stereo not given)	none

Source: PubChem (several laboratories)
